Measurements collected from several papers.
Compare with care: the assays were run in different laboratories.
Organism: Staphylococcus aureus
Observed: microbial growth

| SMILES | method | strain | time | notes | MIC |
| --- | --- | --- | --- | --- | --- |
| Oc1ccccc1-c1nc2ccccc2[nH]1 | broth dilution | ATCC29213 MSSA |  |  | 256 µg/mL |
| CCCN/C(=N/C)c1ccc(NC(=O)c2ccc(C(=O)Nc3ccc(/C(=N\C)NCCC)cc3)cc2)cc1 |  |  |  |  | 16 µg/mL |
| CC1(C)S[C@@H]2[C@H](NC(=O)[C@H](N)c3ccccc3)C(=O)N2[C@H]1C(=O)O | broth dilution | ATCC25923 | 16 h |  | 0.15 µg/mL |
| Fc1ccc(-c2nc3ccccc3[nH]2)cc1 | broth dilution | ATCC29213 MSSA |  |  | 256 µg/mL |
| c1ccc2c(-c3cnn4cc(-c5ccc(N6CCNCC6)cc5)cnc34)ccnc2c1 |  | NCTC8325 |  |  | > 30 µM |
| c1ccc2[nH]c(-c3ccncc3)nc2c1 | broth dilution | ATCC29213 MSSA |  |  | 128 µg/mL |
| Clc1cccc(NCc2ccc(Oc3ccccn3)cc2)c1 |  |  |  |  | 1.8 µg/mL |
| CC(=O)NC[C@H]1CN(c2ccc(N3CCOCC3)c(F)c2)C(=O)O1 | broth dilution | MRSA NRS383 USA200 |  | drug-resistant strain | 2 µg/mL |
| CC(C)Oc1c(NC(=O)c2ccc(NC(=O)[C@H](CC(N)=O)NC(=O)c3ccc(NC(=O)c4ccc(N)cc4)cc3)cc2)ccc(C(=O)Nc2ccc(C(=O)O)cc2)c1O |  | ATCC29213 |  |  | > 64 µg/mL |
| O=C(O)CN1C(=O)/C(=C/c2ccc(-c3ccc(N(c4ccccc4)c4ccccc4)cc3)cc2)NC1=S | broth dilution | ATCC6538 |  |  | 1.95 µg/mL |
| C[n+]1c(/C=C/c2ccc(O)cc2)cc(/C=C2\Sc3ccccc3N2CCCN2CCOCC2)c2ccccc21.[I-] | broth dilution | ATCCBAA44 |  |  | 8 µg/mL |
| Cc1ccc2nc(-c3cccc([N+](=O)[O-])c3)[nH]c2c1 | broth dilution | ATCC29213 MSSA |  |  | 64 µg/mL |
| O=C1NC(=S)S/C1=C\c1c2ccccc2c(-c2ccc(N(c3ccccc3)c3ccccc3)cc2)c2ccccc12 | broth dilution | ATCC43300 |  |  | > 1000 µg/mL |
| C#CCCCCC(=O)NC(C)C |  | NCTC8325 |  |  | > 100 µM |
| O=C1NC(=S)N/C1=C\c1ccc(-c2ccc(N(c3ccccc3)c3ccccc3)cc2)cc1 | broth dilution | ATCC25923 |  |  | > 1000 µg/mL |
| CC(C)Oc1c(NC(=O)c2ccc(NC(=O)[C@H](CC(N)=O)NC(=O)c3ccc(NC(=O)c4ccccc4[N+](=O)[O-])cc3)cc2)ccc(C(=O)Nc2ccc(C(=O)O)cc2)c1O |  | ATCC29213 |  |  | > 64 µg/mL |
| C/C=C(\C)c1cc(O)c(C)c(OC(=O)c2c(C)c(Cl)c(O)c(Cl)c2O)c1 | broth dilution | 16339 |  |  | 8 µg/mL |
| CC(C)Oc1c(NC(=O)c2ccc(NC(=O)[C@H](CC(N)=O)NC(=O)c3ccc(NC(=O)c4ccccc4)cc3)cc2)ccc(C(=O)Nc2ccc(C(=O)O)cc2)c1O |  | ATCC29213 |  |  | > 64 µg/mL |
| C/C=C(\C)c1cc(O)c(C)c(OC(=O)c2c(C)cc(O)c(Cl)c2O)c1 | broth dilution | ATCC29213 |  |  | 8 µg/mL |
| COC1/C=C/OC2(C)Oc3c(C)c(O)c4c(O)c(c5c(nc6cc(C)ccn65)c4c3C2=O)NC(=O)/C(C)=C\C=C\C(C)C(O)C(C)C(O)C(C)C(OC(C)=O)C1C (stereo not drawn) |  |  |  |  | ≤ 0.06 µg/mL |
| CC[C@H]1OC(=O)[C@H](C)[C@@H](O[C@H]2C[C@@](C)(OC)[C@@H](O)[C@H](C)O2)[C@H](C)[C@@H](O[C@@H]2O[C@H](C)C[C@H](N(C)C)[C@H]2O)[C@](C)(O)C[C@@H](C)C(=O)[C@H](C)[C@@H](O)[C@]1(C)O |  | 129 |  | clinical isolate | > 100 µM |

| SMILES | method | strain | time | notes | MIC |
| --- | --- | --- | --- | --- | --- |
| O=C1NN=C(N=Cc2ccccc2)C1=NNn1c(-c2ccccc2)nc2ccccc2c1=O | broth dilution |  | 24 h |  | 57.1 µM |
| CC(C)Oc1c(NC(=O)c2ccc(NC(=O)[C@H](CC(N)=O)NC(=O)c3ccc(NC(=O)c4cccc([N+](=O)[O-])c4)cc3)cc2)ccc(C(=O)Nc2ccc(C(=O)O)cc2)c1O |  | ATCC29213 |  |  | > 64 µg/mL |
| CCCC(=O)Oc1c(C)c(O)c(C(=O)/C=C/c2ccccc2)c(OC)c1C | broth dilution | ATCC25923 |  |  | > 5000 µg/mL |
| Cc1ccc(C)n1-c1ccc(-c2nnc(-c3ccc(Br)cc3)[nH]2)cc1 | broth dilution | ATCC11632 | 18 h |  | 1 µg/mL |
| Clc1ccccc1NCc1ccc(Oc2ccccn2)cc1 |  |  |  |  | 1.6 µg/mL |
| CNC(=O)c1cc(Oc2ccc(NC(=O)Nc3ccc(Oc4ccccc4)cc3)cc2)ccn1 |  | NCTC8325 |  |  | > 100 µM |
| O=[N+]([O-])c1cccc(-c2nc3ccccc3[nH]2)c1 | broth dilution | ATCC29213 MSSA |  |  | 64 µg/mL |
| CC(C)Oc1c(NC(=O)c2ccc(NC(=O)[C@H](CC(N)=O)NC(=O)c3ccc(NC(=O)c4ccc(C#N)cc4)cc3)cc2)ccc(C(=O)Nc2ccc(C(=O)O)cc2)c1O |  | ATCC29213 |  |  | 0.25 µg/mL |
| O=C(O)c1cn(C2CC2)c2cc(N3CCNCC3)c(F)cc2c1=O | broth dilution | ATCC29213 MSSA |  |  | 8 µg/mL |
| O=S(=O)(NCCNC/C=C/c1ccc(Br)cc1)c1cccc2cnccc12 |  | NCTC8325 |  |  | > 30 µM |
| C/C=C(\C)c1cc(OC(=O)c2c(C)c(Cl)c(O)c(Cl)c2O)c(C)c(O)c1C(=O)O | broth dilution | MRSA |  |  | 64 µg/mL |
| COc1cc2/c(=N/c3ccc(Br)cc3F)nc[nH]c2cc1OCC1CCN(C)CC1 |  | NCTC8325 |  |  | > 30 µM |
| Cc1c(CN(C)C(=O)/C=C/c2cnc3c(c2)CC(NC(=O)OC(C)(C)C)C(=O)N3)oc2ccccc12 (stereo not drawn) | broth dilution | ATCC29213 |  |  | 0.016 µg/mL |
| Cc1cccc(-c2[nH]c(C(C)(C)C)nc2-c2ccc3nccnc3c2)n1 |  | NCTC8325 |  |  | > 30 µM |
| COc1cc(Cc2cnc(N)nc2N)cc(OC)c1OC | broth dilution |  | 24 h |  | 2 µg/mL |
| Cc1cc(C)n(C(=O)c2ccc(-n3c(C)ccc3C)cc2)n1 | broth dilution | ATCC11632 | 18 h |  | 125 µg/mL |
| O=C(Nc1ccc(Cl)c(C(F)(F)F)c1)N1CCc2ccccc2C1 |  | NCTC8325 | 24 h |  | 30 µM |
| CS(=O)(=O)c1cccc(-c2nnc(NC(=O)c3ccc(-c4ccccc4)cc3)o2)c1 |  |  |  |  | > 128 µg/mL |
| CNc1cccc2cc(C(=O)NCc3ccc(C(=O)O)cc3)c(=O)[nH]c12 |  | ATCC29213 |  |  | > 64 µg/mL |
| Nc1ncnc2c1c(-c1cnc3[nH]ccc3c1)nn2C1CCCC1 |  | NCTC8325 |  |  | > 30 µM |
| CO[C@H]1/C=C/O[C@@]2(C)Oc3c(C)c(O)c4c(O)c(c(/C=N/N5CCN(C)CC5)c(O)c4c3C2=O)NC(=O)/C(C)=C\C=C\[C@H](C)[C@H](O)[C@@H](C)[C@@H](O)[C@@H](C)[C@H](OC(C)=O)[C@@H]1C | broth dilution | ATCC29213 | 24 h |  | 0.0078 µg/mL |
